Test results reported in ChEMBL document CHEMBL3758131, “Towards new 5-HT7 antagonists among arylsulfonamide derivatives of (aryloxy)ethyl-alkyl amines: Multiobjective based design, synthesis, and antidepressant and anxiolytic properties” (Eur J Med Chem, 2016).

Legend:
[1] = target: T1, 5-hydroxytryptamine receptor 7 (Homo sapiens, UniProt P34969); experiment: Antagonist activity at human 5-HT7B receptor expressed in HEK293 cells assessed as inhibition of 5-CT-induced cAMP production after 30 mins by TR-FRET assay; type: functional, cell-based
In short: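 HEK293 cells stably expressing human 5-HT7b, grown in DMEM with 10% dialyzed FBS and G418, then resuspended in HBSS with 5 mM HEPES, 0.5 mM IBMX and 0.1% BSA. 450 cells per well were incubated 30 min at room temperature with compound and 6.2 nM 5-CT. After lysis, cAMP was read by LANCE TR-FRET after 1 h. Triplicate, 8 concentrations (10^-11–10^-4 M). Kb = IC50/(1+A/EC50).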

[2] = tested on: Rattus norvegicus; experiment: Antidepressant activity in ip dosed Wistar rat assessed as reduction in immobility time of rat by forced swim test; type: functional; details: read-out: MED
In short: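 Male Wistar rats (220-250 g), ip injection 30 min before test. Day 1: 15-min pre-swim in a cylinder with 15 cm of water at 25 °C, then drying under a lamp. Next day: total immobility recorded over the whole 5-min test, with fresh water for each rat.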

[3] = tested on: Mus musculus; experiment: Antidepressant activity in C57BL/6J mouse assessed as average force at 5 mg/kg, ip measured over 6 mins by tail suspension test (reference value: 0.281 +/- 0.018 to 0.359 +/- 0.027 N); type: functional
[4] = target: D(2) dopamine receptor (Homo sapiens, UniProt P14416); experiment: Displacement of [3H]-Raclopride from human D2L receptor expressed in HEK293 cells after 1 hr; type: cell-based
In short: (§1)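 Membranes from stably transfected HEK293 cells were homogenized in assay buffer and spun twice at 35,000 g with a 15-min 37 °C step between. Binding ran 1 h at 37 °C and was stopped by rapid filtration, then filter radioactivity was counted. 5-HT6 buffer: 50 mM Tris-HCl, 0.5 mM EDTA, 4 mM MgCl2, with methiothepine for nonspecific binding. D2L buffer: Tris-HCl, EDTA, MgCl2, 120 mM NaCl, KCl, CaCl2, ascorbate, with (+)butaclamol for nonspecific binding. Triplicate, 7–8 concentrations (10^-11–10^-4 M).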

[5] = target: 5-hydroxytryptamine receptor 6 (Homo sapiens, UniProt P50406); experiment: Displacement of [3H]-LSD from human 5-HT6 receptor expressed in HEK293 cells after 1 hr; type: cell-based; in short: as §1
[6] = target: T2, 5-hydroxytryptamine receptor 1A (Homo sapiens, UniProt P08908); experiment: Displacement of [3H]-8-OH-DPAT from human 5-HT1A receptor expressed in HEK293 cells after 1 hr; type: cell-based
T2 sequence (P08908 whole entry): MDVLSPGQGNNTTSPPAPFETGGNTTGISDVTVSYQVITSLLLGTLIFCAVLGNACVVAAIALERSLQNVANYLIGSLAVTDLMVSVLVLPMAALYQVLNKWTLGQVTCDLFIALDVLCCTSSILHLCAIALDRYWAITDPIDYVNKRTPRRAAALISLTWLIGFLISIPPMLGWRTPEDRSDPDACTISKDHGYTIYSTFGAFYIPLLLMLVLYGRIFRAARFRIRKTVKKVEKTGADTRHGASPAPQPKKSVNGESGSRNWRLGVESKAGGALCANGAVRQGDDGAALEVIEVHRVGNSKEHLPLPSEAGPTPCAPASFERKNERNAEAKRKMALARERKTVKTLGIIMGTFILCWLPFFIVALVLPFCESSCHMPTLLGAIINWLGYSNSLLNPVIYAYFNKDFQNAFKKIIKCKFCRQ
In short: (§2)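 Competition binding on membranes from HEK293 cells stably expressing human 5-HT7b or 5-HT1A. Incubation 1 h, at 37 °C for 5-HT7b and at room temperature for 5-HT1A. Non-specific binding defined with 10 µM 5-HT.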

[7] = tested on: Mus musculus; experiment: Antidepressant activity in C57BL/6J mouse assessed as average force at […] mg/kg, ip measured over 6 mins by tail suspension test (reference value: 0.281 +/- 0.018 to 0.359 +/- 0.027 N); type: functional
[8] = target: T1, 5-hydroxytryptamine receptor 7; experiment: Displacement of [3H]-5-CT from human 5-HT7B receptor expressed in HEK293 cells after 1 hr; type: cell-based; in short: as §2
[9] = tested on: Mus musculus; experiment: Antidepressant activity in ip dosed albino Swiss mouse assessed as decrease in immobility time at MED by forced swim test; type: functional
[10] = tested on: Mus musculus; experiment: Antidepressant activity in C57BL/6J mouse assessed as immobility time at […], ip measured over 6 mins by tail suspension test (reference value: 160.7 +/- 12 to 170.6 +/- 9 sec); type: functional
[11] = tested on: Mus musculus; experiment: Antidepressant activity in C57BL/6J mouse assessed as number of events at 0.625 mg/kg, ip measured over 6 mins by tail suspension test (reference value: 1325.1 +/- 77.8 to 1773.4 +/- 109.9); type: functional
[12] = target: 5-hydroxytryptamine receptor 2A (Homo sapiens, UniProt P28223); experiment: Displacement of [3H]-Ketanserin from human 5-HT2A receptor expressed in HEK293 cells after 1 hr; type: cell-based
[13] = tested on: Mus musculus; experiment: Antidepressant activity in C57BL/6J mouse assessed as number of events at 5 mg/kg, ip measured over 6 mins by tail suspension test (reference value: 1325.1 +/- 77.8 to 1773.4 +/- 109.9); type: functional
[14] = species on record: Homo sapiens; experiment: Selectivity index ratio of Ki for human 5-HT1A receptor to Ki for human 5-HT7B
[15] = tested on: Mus musculus; experiment: Toxicity in ip dosed Albino Swiss mouse assessed as effect on spontaneous locomotory activity at MED measured over 2 to 6 mins; details: in vivo
[16] = tested on: Mus musculus; experiment: Antidepressant activity in C57BL/6J mouse assessed as number of events at […], ip measured over 6 mins by tail suspension test (reference value: 1325.1 +/- 77.8 to 1773.4 +/- 109.9); type: functional
[17] = tested on: Mus musculus; experiment: Antidepressant activity in C57BL/6J mouse assessed as immobility time at […] mg/kg, ip measured over 6 mins by tail suspension test (reference value: 160.7 +/- 12 to 170.6 +/- 9 sec); type: functional
[18] = target: Adrenergic receptor alpha-1 (Rattus norvegicus); experiment: Displacement of [3H]-prazosin from rat alpha1 adrenoceptor in rat cerebral cortex after 1 hr
[19] = tested on: Mus musculus; experiment: Antidepressant activity in ip dosed C57BL/6J mouse assessed as reduction in immobility time of mouse by tail suspension test; type: functional; details: read-out: MED
[20] = tested on: Mus musculus; experiment: Antidepressant activity in C57BL/6J mouse assessed as immobility time at 5 mg/kg, ip measured over 6 mins by tail suspension test (reference value: 160.7 +/- 12 to 170.6 +/- 9 sec); type: functional
[21] = tested on: Mus musculus; experiment: Antidepressant activity in C57BL/6J mouse assessed as immobility time at 0.625 mg/kg, ip measured over 6 mins by tail suspension test (reference value: 160.7 +/- 12 to 170.6 +/- 9 sec); type: functional
[22] = target: T1, 5-hydroxytryptamine receptor 7; experiment: Antagonist activity at human 5-HT7B receptor expressed in […] cells assessed as inhibition of 5-CT induced cAMP production at 10^-6 M after 30 mins by TR-FRET assay; type: functional, cell-based

T1 sequence (P34969 whole entry): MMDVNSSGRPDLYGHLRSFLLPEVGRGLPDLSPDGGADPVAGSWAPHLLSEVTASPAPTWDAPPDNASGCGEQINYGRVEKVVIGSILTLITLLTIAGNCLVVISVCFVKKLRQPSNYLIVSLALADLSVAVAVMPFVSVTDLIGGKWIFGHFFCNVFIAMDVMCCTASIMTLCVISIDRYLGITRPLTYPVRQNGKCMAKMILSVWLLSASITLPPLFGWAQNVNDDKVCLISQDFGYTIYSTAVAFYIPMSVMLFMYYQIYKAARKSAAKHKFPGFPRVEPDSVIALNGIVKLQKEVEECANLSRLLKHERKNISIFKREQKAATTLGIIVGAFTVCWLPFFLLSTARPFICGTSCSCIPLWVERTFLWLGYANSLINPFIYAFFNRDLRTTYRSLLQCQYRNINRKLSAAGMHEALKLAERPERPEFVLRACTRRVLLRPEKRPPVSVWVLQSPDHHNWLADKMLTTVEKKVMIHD
Sequence of D(2) dopamine receptor (P14416 whole entry): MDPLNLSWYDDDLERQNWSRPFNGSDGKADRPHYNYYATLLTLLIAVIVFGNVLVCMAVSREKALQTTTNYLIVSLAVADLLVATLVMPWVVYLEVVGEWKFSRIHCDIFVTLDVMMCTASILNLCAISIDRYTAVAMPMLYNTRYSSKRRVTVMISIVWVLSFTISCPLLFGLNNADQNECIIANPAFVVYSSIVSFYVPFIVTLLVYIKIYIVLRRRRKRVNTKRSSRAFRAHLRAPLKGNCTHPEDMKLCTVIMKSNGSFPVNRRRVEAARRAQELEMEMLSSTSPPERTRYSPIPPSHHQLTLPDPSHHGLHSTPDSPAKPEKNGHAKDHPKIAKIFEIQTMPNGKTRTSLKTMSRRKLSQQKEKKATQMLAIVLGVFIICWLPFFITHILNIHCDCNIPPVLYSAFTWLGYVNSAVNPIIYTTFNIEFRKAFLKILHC
Sequence of 5-hydroxytryptamine receptor 2A (P28223 whole entry): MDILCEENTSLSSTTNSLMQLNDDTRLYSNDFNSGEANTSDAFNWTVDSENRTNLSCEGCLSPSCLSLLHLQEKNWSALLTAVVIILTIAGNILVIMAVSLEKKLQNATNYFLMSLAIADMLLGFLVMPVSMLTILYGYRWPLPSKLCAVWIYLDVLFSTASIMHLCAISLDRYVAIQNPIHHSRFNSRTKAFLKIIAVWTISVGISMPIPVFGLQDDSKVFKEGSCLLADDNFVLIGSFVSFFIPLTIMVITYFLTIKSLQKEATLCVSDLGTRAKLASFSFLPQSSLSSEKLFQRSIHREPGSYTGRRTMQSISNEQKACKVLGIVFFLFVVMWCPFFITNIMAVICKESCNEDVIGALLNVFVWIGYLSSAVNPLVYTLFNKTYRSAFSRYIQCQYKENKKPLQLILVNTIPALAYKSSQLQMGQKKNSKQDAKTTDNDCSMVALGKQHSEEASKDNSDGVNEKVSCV
Sequence of 5-hydroxytryptamine receptor 6 (P50406 whole entry): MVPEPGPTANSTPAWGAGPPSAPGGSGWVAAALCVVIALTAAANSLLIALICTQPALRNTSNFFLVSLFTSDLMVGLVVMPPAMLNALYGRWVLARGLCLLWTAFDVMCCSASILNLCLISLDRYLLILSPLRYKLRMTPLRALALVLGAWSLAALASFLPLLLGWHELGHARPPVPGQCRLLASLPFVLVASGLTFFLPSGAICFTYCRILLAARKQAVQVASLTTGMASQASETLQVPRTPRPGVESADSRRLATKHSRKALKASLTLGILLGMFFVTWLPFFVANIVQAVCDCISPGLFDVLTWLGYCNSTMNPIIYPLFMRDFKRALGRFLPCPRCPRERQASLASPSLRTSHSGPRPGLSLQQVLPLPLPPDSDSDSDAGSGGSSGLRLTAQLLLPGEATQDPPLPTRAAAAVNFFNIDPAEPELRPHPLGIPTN

O=S(=O)(NC1CCN(CCOc2ccccc2C2CCCC2)CC1)c1cccc(F)c1
Kb [1]: 85 nM
minimal effective dose [2]: 1.25 mg/kg
Activity [3]: 0.426 N
Ki [4]: 322 nM
Ki [5]: 281 nM
Ki [6]: 545 nM
Activity [7]: 0.29 N
Ki [8]: 19 nM
inhibition (INH) [9]: 18%
Time [10]: 103.5 s
Activity [11]: 1446.8
Ki [12]: 303 nM
Activity [13]: 1682
Ratio Ki [14]: 31
Activity [15]: Non-toxic
Activity [16]: 1400.7
Time [17]: 192.5 s
Ki [18]: 1525 nM
minimal effective dose [19]: 2.5 mg/kg
Time [20]: 142.8 s
Time [21]: 234.4 s
inhibition [22]: 90%
